# In ChEMBL document CHEMBL4689842, “EUbOPEN Chemogenomics Library wave 1” (2021):
# Several values for one entry are separate records, joined by “and”; a condition that tells them apart may be missing. Identical values can stand only once.
# System: Fibroblast
# Experiment: Multiplex assay against human fibroblast
# Type: toxicity, cell-based
# Method in brief: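 Values for tubulin, mitochondrial-mass and membrane-permeability phenotypes are per cents of cells with healthy nuclei. These cells were identified by CellPathfinder machine-learning gating of live cells that had been stained at seeding with Hoechst33342, BioTracker Green Microtubule Cytoskeleton Dye, MitoTracker Red and Annexin V Alexa Fluor 680 and imaged on a CQ1 microscope at 37°C and 5% CO2 after compound addition. The gating first set Hoechst high-intensity objects apart from normal cells, then split normal cells into healthy, pyknosed or fragmented nuclei, and pyknosed cells into mitotic or apoptotic.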
# [1] = 12 h, 1 µM, compound concentration 1 uM, replicate 1
# [2] = 12 h, 1 µM, compound concentration 1 uM, replicate 2
# [3] = 12 h, 10 µM, compound concentration 10 uM, replicate 1
# [4] = 12 h, 10 µM, compound concentration 10 uM, replicate 2
# [5] = 24 h, 1 µM, compound concentration 1 uM, replicate 1
# [6] = 24 h, 1 µM, compound concentration 1 uM, replicate 2
# [7] = 24 h, 10 µM, compound concentration 10 uM, replicate 1
# [8] = 24 h, 10 µM, compound concentration 10 uM, replicate 2
smiles,measurement,setting,value
C=CCn1c(=O)c2cnc(Nc3ccc(N4CCN(C)CC4)cc3)nc2n1-c1cccc(C(C)(C)O)n1 [ADAVOSERTIB],Population Apoptotic (%),[1],69%
same,Population Fragmented Nuclei (%),[1],28%
same,Population Healthy Nuclei (%),[1],62%
same,Population Hoechst High Intensity Objects (%),[1],15%
same,Population Membrane Permeable-Phenotype (%),[1],7%
same,Population Mitochondria Different-Phenotype (%),[1],4%
same,Population Mitotic Cells (%),[1],30%
same,Population Normal (%),[1],84%
same,Population Pyknosed Nuclei (%),[1],8%
same,Population Tubulin-Different-Phenotype (%),[1],6%
same,Total Cell Count,[1],178
same,Population Apoptotic (%),[2],50%
same,Population Fragmented Nuclei (%),[2],48%
same,Population Healthy Nuclei (%),[2],37%
same,Population Hoechst High Intensity Objects (%),[2],35%
same,Population Membrane Permeable-Phenotype (%),[2],9%
same,Population Mitochondria Different-Phenotype (%),[2],19%
same,Population Mitotic Cells (%),[2],50%
same,Population Normal (%),[2],64%
same,Population Pyknosed Nuclei (%),[2],14%
same,Population Tubulin-Different-Phenotype (%),[2],19%
same,Total Cell Count,[2],87
same,Population Apoptotic (%),[3],44%
same,Population Fragmented Nuclei (%),[3],29%
same,Population Healthy Nuclei (%),[3],46%
same,Population Hoechst High Intensity Objects (%),[3],14%
same,Population Membrane Permeable-Phenotype (%),[3],8%
same,Population Mitochondria Different-Phenotype (%),[3],5%
same,Population Mitotic Cells (%),[3],55%
same,Population Normal (%),[3],85%
same,Population Pyknosed Nuclei (%),[3],24%
same,Population Tubulin-Different-Phenotype (%),[3],23%
same,Total Cell Count,[3],218
same,Population Apoptotic (%),[4],75%
same,Population Fragmented Nuclei (%),[4],55%
same,Population Healthy Nuclei (%),[4],36%
same,Population Hoechst High Intensity Objects (%),[4],41%
same,Population Membrane Permeable-Phenotype (%),[4],17%
same,Population Mitochondria Different-Phenotype (%),[4],23%
same,Population Mitotic Cells (%),[4],25%
same,Population Normal (%),[4],58%
same,Population Pyknosed Nuclei (%),[4],8%
same,Population Tubulin-Different-Phenotype (%),[4],35%
same,Total Cell Count,[4],81
same,Population Apoptotic (%),[5],83%
same,Population Fragmented Nuclei (%),[5],27%
same,Population Healthy Nuclei (%),[5],60%
same,Population Hoechst High Intensity Objects (%),[5],18%
same,Population Membrane Permeable-Phenotype (%),[5],6%
same,Population Mitochondria Different-Phenotype (%),[5],9%
same,Population Mitotic Cells (%),[5],16%
same,Population Normal (%),[5],81%
same,Population Pyknosed Nuclei (%),[5],11%
same,Population Tubulin-Different-Phenotype (%),[5],7%
same,Total Cell Count,[5],187
same,Population Apoptotic (%),[6],25%
same,Population Fragmented Nuclei (%),[6],51%
same,Population Healthy Nuclei (%),[6],41%
same,Population Hoechst High Intensity Objects (%),[6],29%
same,Population Membrane Permeable-Phenotype (%),[6],4%
same,Population Mitochondria Different-Phenotype (%),[6],8%
same,Population Mitotic Cells (%),[6],75%
same,Population Normal (%),[6],70%
same,Population Pyknosed Nuclei (%),[6],6%
same,Population Tubulin-Different-Phenotype (%),[6],12%
same,Total Cell Count,[6],82
same,Population Apoptotic (%),[7],56%
same,Population Fragmented Nuclei (%),[7],30%
same,Population Healthy Nuclei (%),[7],47%
same,Population Hoechst High Intensity Objects (%),[7],20%
same,Population Membrane Permeable-Phenotype (%),[7],4%
same,Population Mitochondria Different-Phenotype (%),[7],10%
same,Population Mitotic Cells (%),[7],43%
same,Population Normal (%),[7],79%
same,Population Pyknosed Nuclei (%),[7],21%
same,Population Tubulin-Different-Phenotype (%),[7],21%
same,Total Cell Count,[7],241
same,Population Apoptotic (%),[8],100%
same,Population Fragmented Nuclei (%),[8],61%
same,Population Healthy Nuclei (%),[8],35%
same,Population Hoechst High Intensity Objects (%),[8],29%
same,Population Membrane Permeable-Phenotype (%),[8],9%
same,Population Mitochondria Different-Phenotype (%),[8],9%
same,Population Mitotic Cells (%),[8],0%
same,Population Normal (%),[8],70%
same,Population Pyknosed Nuclei (%),[8],3%
same,Population Tubulin-Different-Phenotype (%),[8],28%
same,Total Cell Count,[8],84
COc1cc(N2CCC(N3CCN(C)CC3)CC2)ccc1Nc1ncnc(Nc2ccccc2S(=O)(=O)C(C)C)n1 [ASP-3026],Population Apoptotic (%),[3],72% and 66%
same,Population Fragmented Nuclei (%),[3],30% and 23%
same,Population Healthy Nuclei (%),[3],55% and 60%
same,Population Hoechst High Intensity Objects (%),[3],14% and 18%
same,Population Membrane Permeable-Phenotype (%),[3],11% and 9%
same,Population Mitochondria Different-Phenotype (%),[3],6% and 7%
same,Population Mitotic Cells (%),[3],27% and 33%
same,Population Normal (%),[3],85% and 81%
same,Population Pyknosed Nuclei (%),[3],13% and 16%
same,Total Cell Count,[3],252 and 249
same,Population Apoptotic (%),[4],80% and 100%
same,Population Fragmented Nuclei (%),[4],66% and 72%
same,Population Healthy Nuclei (%),[4],24% and 21%
same,Population Hoechst High Intensity Objects (%),[4],38% and 53%
same,Population Membrane Permeable-Phenotype (%),[4],8% and 18%
same,Population Mitochondria Different-Phenotype (%),[4],16% and 0%
same,Population Mitotic Cells (%),[4],20% and 0%
same,Population Normal (%),[4],61% and 46%
same,Population Pyknosed Nuclei (%),[4],10% and 5%
same,Total Cell Count,[4],81 and 110
same,Population Apoptotic (%),[7],79%
same,Population Fragmented Nuclei (%),[7],38% and 22%
same,Population Healthy Nuclei (%),[7],50% and 63%
same,Population Hoechst High Intensity Objects (%),[7],18% and 16%
same,Population Membrane Permeable-Phenotype (%),[7],15% and 7%
same,Population Mitochondria Different-Phenotype (%),[7],1% and 3%
same,Population Mitotic Cells (%),[7],20%
same,Population Normal (%),[7],81% and 83%
same,Population Pyknosed Nuclei (%),[7],11% and 14%
same,Total Cell Count,[7],260 and 264
same,Population Apoptotic (%),[8],50% and 100%
same,Population Fragmented Nuclei (%),[8],76% and 67%
same,Population Healthy Nuclei (%),[8],18% and 28%
same,Population Hoechst High Intensity Objects (%),[8],45% and 53%
same,Population Membrane Permeable-Phenotype (%),[8],14% and 26%
same,Population Normal (%),[8],54% and 46%
same,Population Pyknosed Nuclei (%),[8],5% and 3%
same,Total Cell Count,[8],70 and 112
